Test [1] can be described thus: inhibitors of TNFa-induced NFkB p65 translocation, primary screen, imaging, HUVEC, MLSMR starter and 10KST1 sets (AID 438;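 active means inhibition above 20% together with a positive visual image hit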;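 further: compound added about 3h40 before a 20 min TNFalpha stimulation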;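 on inhibition: signal is the nuclear over cytoplasmic p65 intensity ratio per well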). The following applies: HUVEC TNFa-induced p65 nuclear translocation; cell count: measured here: nuclei count (cytotoxicity indicator), at 2.08 µM; inhibition: at 2 µM, stronger effect = higher value, 0% TNFa-plus-vehicle, 100% no-TNFa wells.
Test [2] can be described thus: inhibitors of E-selectin induction by TNFa, primary screen, imaging, HUVEC, immunofluorescence, MLSMR starter and 10KST1 sets (AID 487;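 active means visually confirmed hit in the image check and inhibition above 20%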;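 on inhibition: signal is fraction of cell area covered by stained E-selectin grains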;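 on nuclei count: 100% = median nuclei count of all wells on the same plate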). The conditions noted are these: HUVEC TNFalpha-induced E-selectin immunofluorescence imaging, at 2 µM; inhibition: stronger effect = higher value; nuclei count: measured here: cell number, toxicity.
Test [3] can be described thus: DUSP6 inhibitors restoring Erk phosphorylation by chemical complementation, primary imaging in DUSP6-transfected HeLa (AID 609;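 active means compounds giving at least 50% inhibition in the cell-based MKP-3 phosphatase rescue imaging test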;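 on inhibition: phospho-Erk level distribution per well compared with pooled transfected vehicle control wells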). The conditions noted are these: HeLa MKP-3 transfected, phospho-Erk imaging KS statistic, at 10 µM, cells stimulated with TPA for 15 min.
Test [4] addresses Dual specificity protein phosphatase 6 (Homo sapiens) (UniProt Q16828). The description is as above. The conditions noted are these: HeLa MKP-3 transfected, phospho-Erk imaging KS statistic; at 10 µM; stronger effect = higher value; cells stimulated with TPA for 15 min.
The target in test [5] is Voltage-gated potassium channel subunit beta-2 (Rattus norvegicus) (UniProt P62483). Nature of the test: KvBeta enzyme negative modulators, primary screen, biochemical, NADPH fluorescence (AID 622;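 active means fluorescence slope higher than the sample average by over 3 SD, cut at about -0.22 in these data, passing the limit was not always enough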;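 further: slope of raw intensity against log time taken from 70 to 1610 s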). The conditions noted are these: recombinant KvBeta, 4-cyanobenzaldehyde reduction, at 10 µM, stronger effect = higher value.
Test [6] has the same target. Nature of the test: KvBeta positive modulators, primary screen, biochemical, NADPH fluorescence (AID 623;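 active means NADPH fluorescence slope more negative than the mean of all samples by about 3 SD, 99.7% confidence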;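 further: fluorescence intensity change per second fitted from 20 to 320 s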). The conditions noted are these: Recombinant KvBeta, NADPH fluorescence decrease slope, 10 min; at 10 µM; stronger effect = lower value.
For test [7], the target named is Alpha-2C adrenergic receptor (Homo sapiens) (UniProt P18825). Nature of the test: modulators of alpha2C/GIRK thallium flux, primary screen, cell-based, HEK293 alpha2C/GIRK1/2 (AID 624;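 active means fluorescence slope after compound addition differing from the mean of all screened samples at 99.7% confidence, in either direction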;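 further: slope of fluorescence ratio to pre-addition baseline per second over 15 to 24 s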). The conditions noted are these: thallium flux BTC fluorescence, at 10 µM, actives lie on both sides.
Test [8] in a line: inhibitors of larval lipid processing in zebrafish, primary screen, whole organism, PED6 fluorescence, gall bladder and intestine (AID 686).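 Further: larvae 5 to 7 days old with five fish per well; signal comes from phospholipase A2 cleavage of quenched PED6 carried via bile; overnight exposure to compound and PED6 before scoring.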 The conditions noted are these: Zebrafish larvae PED6 lipid processing, fluorescence scoring; screened at 20 µM (by protocol). The method, boiled down:
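Also added: quenched phospholipase substrate PED6, 100 nM final, ingested by larvae; System: zebrafish larvae, 5-7 d; Quantity: 5 larvae per well; Compound: 20 µM single dose; Schedule: overnight compound and PED6 incubation; Read-out: visual per-well fluorescence inhibition score; Measured by: By-eye fluorescence microscopy; Medium: E3.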

A short description of test [9]: inhibitors of Chlamydomonas gravitaxis, primary screen, whole organism, Chlamydomonas reinhardtii, WT vs cilia-less mutant, absorbance, 96-well (AID 463189;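 active means inhibition at or above 50% relative to wild type and mutant plate controls; inactive means inhibition below 50%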;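 further: 0% = wild type cc124 cells in DMSO and 100% = ciliumless bld1 mutant cells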). The conditions noted are these: OD600 absorbance, 2 days, at 10 µM, stronger effect = higher value.
[10] abbreviates: measured here: cell density z-score.
Setting [11] is: measured here: nuclear c-Myc green intensity z-score.
The mark [12] stands for this setting: measured here: nuclear pErk red intensity z-score, stronger effect = higher value.

SMILES strings stand for the structures. The source made the active and inactive calls.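 How the source made its calls, unless noted: active means a full or partial loss of lipid-probe fluorescence in the fish gall bladder, intestine or both, judged by eye; inactive means no fluorescence loss, or compound toxic to the fish.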

Chain of Dual specificity protein phosphatase 6 (Homo sapiens) (Q16828 whole entry, looked up): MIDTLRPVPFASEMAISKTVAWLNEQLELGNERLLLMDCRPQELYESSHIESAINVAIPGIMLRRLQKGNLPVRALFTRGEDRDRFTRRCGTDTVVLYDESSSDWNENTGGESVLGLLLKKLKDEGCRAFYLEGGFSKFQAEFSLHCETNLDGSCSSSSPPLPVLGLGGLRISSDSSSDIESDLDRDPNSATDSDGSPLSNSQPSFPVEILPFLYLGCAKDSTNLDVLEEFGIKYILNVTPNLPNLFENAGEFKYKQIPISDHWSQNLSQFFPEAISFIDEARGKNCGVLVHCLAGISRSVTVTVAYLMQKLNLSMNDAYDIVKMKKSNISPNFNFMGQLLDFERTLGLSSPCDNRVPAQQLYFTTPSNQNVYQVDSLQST
Chain of Alpha-2C adrenergic receptor (Homo sapiens) (P18825 whole entry, looked up): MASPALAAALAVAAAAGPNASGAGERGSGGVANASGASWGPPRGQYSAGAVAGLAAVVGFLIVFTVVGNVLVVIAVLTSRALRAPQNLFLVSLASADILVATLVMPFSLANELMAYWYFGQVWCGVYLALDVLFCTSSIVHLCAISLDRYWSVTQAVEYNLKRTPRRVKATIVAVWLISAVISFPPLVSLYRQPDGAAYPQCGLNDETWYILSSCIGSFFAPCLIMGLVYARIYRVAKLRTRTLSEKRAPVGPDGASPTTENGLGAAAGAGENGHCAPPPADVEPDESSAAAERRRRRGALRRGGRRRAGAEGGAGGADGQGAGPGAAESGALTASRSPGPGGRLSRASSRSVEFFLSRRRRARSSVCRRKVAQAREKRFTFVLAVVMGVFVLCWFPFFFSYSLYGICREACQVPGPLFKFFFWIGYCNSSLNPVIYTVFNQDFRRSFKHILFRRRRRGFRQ
Chain of Voltage-gated potassium channel subunit beta-2 (Rattus norvegicus) (P62483 whole entry, looked up): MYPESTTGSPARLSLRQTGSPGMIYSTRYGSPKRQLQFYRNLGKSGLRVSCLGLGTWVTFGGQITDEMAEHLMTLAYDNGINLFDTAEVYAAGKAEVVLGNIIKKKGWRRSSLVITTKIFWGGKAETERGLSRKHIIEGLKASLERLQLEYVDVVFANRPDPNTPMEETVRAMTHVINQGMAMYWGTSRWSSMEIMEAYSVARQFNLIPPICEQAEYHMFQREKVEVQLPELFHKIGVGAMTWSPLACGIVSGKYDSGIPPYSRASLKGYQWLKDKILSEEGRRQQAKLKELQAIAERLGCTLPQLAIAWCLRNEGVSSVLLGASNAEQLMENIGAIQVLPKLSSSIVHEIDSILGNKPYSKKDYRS

Turning to `CCOC(=O)C1CCCN(c2nc3ccccc3nc2C(C#N)C(=O)OC(C)C)C1` (centres undefined), in test [1], the cell count came out at 547. Also, the inhibition – broadly, the drop in the measured response relative to a control, in per cent – in test [1] was -8.3% (inactive); in test [2] it was 14.3% (inactive); in test [4], -7.86% (inactive); in [9], 25.2% (inactive). Also, the nuclei count in test [2] was found to be 143%. Besides, the values for the z-score in test [3] (setting [10]), in test [3] (setting [11]) and in test [3] (setting [12]) were -1.02, 0.486 and -0.3, respectively. Further, in [5], the fluorescence slope is -0.504 (inactive). Besides, the NADPH fluorescence slope in test [6] was -3.6e-05 (inactive). Further, the slope in [7] was 0.00207 (inactive). Also, the call in [8] was inactive.

With `C=C1c2cc(OC)ccc2NC(=O)N1CC`, the cell count in test [1] worked out at 611. The inhibition in test [1] was 0.3% (inactive); in test [2], -36.5% (inactive); in test [4], -4.7% (inactive); in [9] it was 5.59% (inactive). Also, the nuclei count in test [2] came out at 127%. The z-score was 0.269 in test [3] (setting [10]), 0.973 in [3] (setting [11]) and -0.0863 in [3] (setting [12]). In addition, in test [5], the fluorescence slope is -0.452 (inactive). Besides, in test [6], the NADPH fluorescence slope is -0.0002 (inactive). Also, the slope in test [7] was 0.00447 (inactive). For the same compound, the call in test [8] was inactive.

On to `Cc1ccc2c(c1)C(CCN)C(=O)N2Cc1ccccc1` (centres undefined), for which the cell count in [1] worked out at 622. The inhibition in test [1] was -12.2% (inactive); in test [2] it was -11.3% (inactive); in test [4], -15% (inactive); in test [9], 9.26% (inactive). The compound further displayed a nuclei count in test [2] of 154%. Further, the z-score was 0.106 in test [3] (setting [10]), 0.432 in test [3] (setting [11]) and 0.437 in [3] (setting [12]). The fluorescence slope in test [5] is -0.424 (inactive). Also, the NADPH fluorescence slope in [6] is -3.4e-05 (inactive). For the same compound, the slope in test [7] is 0.00511 (inactive). Besides, the outcome in test [8] was inactive.

Consider `ONC(=Nc1ccccc1)C(=Nc1ccccc1)NO`, for which, in test [1], the cell count turned out to be 348. Besides, the inhibition is -0.3% (inactive) in test [1], -28.3% (inactive) in test [2], 17% (inactive) in test [4] and 25.5% (inactive) in [9]. The compound further registered a nuclei count in [2] of 100%. The z-score in test [3] (setting [10]) is 1.37; in test [3] (setting [11]), 1.46; in test [3] (setting [12]), 0.663. Also, in test [5], the fluorescence slope is -0.542 (inactive). For the same compound, the NADPH fluorescence slope in test [6] was -6e-05 (inactive). Moreover, in test [7], the slope was 0.00535 (inactive). Also, the result in test [8] was inactive.

As to `CN1C(=O)N(c2ccccc2)C(Nc2nncs2)C1(C)C` (centres undefined), the cell count in test [1] stood at 438. Besides, the inhibition was 3.5% (inactive) in [1], -58.9% (inactive) in [2], -2.29% (inactive) in test [4] and 1.2% (inactive) in [9]. In addition, the nuclei count in test [2] is 167%. Also, the z-score is -0.342 in [3] (setting [10]), 0.524 in [3] (setting [11]) and 0.181 in [3] (setting [12]). Further, in test [5], the fluorescence slope was -0.341 (inactive). The NADPH fluorescence slope in [6] was -2.5e-05 (inactive). In addition, in test [7], the slope is 0.00481 (inactive). Besides, the compound was called inactive in test [8].

On to `CCN(CC)CCCn1c(C)cc2c(c1=O)C(c1ccc(OC)c(OC)c1OC)C(C#N)=C(N)O2` (centres undefined), for which, in test [1], the cell count stood at 439. The inhibition in test [1] is 13.1% (inactive); in test [2], -23% (inactive); in test [4], 2.46% (inactive); in test [9], -3.45% (inactive). In test [2], the nuclei count is 134%. Also, the z-score in test [3] (setting [10]) is -1.55; in [3] (setting [11]), -0.016; in test [3] (setting [12]) it was 0.949. In addition, the fluorescence slope in [5] is -0.389 (inactive). Also, in test [6], the NADPH fluorescence slope is -3.6e-05 (inactive). For the same compound, the slope in test [7] is 0.0068 (inactive). For the same compound, the result in [8] was inactive.

Turning to `COC(=O)c1sc(NC(=O)C(C)C)c(C(=O)OC)c1C`, the cell count in test [1] amounted to 354. The inhibition in [1] is -0.5% (inactive); in [2], 29.8% (inactive); in test [4], 3.42% (inactive); in [9], -7.45% (inactive). Also, the nuclei count in test [2] stood at 93.5%. The z-score in [3] (setting [10]) is -0.757; in test [3] (setting [11]) it was -0.742; in test [3] (setting [12]), 1.06. The fluorescence slope in test [5] is -0.426 (inactive). In addition, the NADPH fluorescence slope in test [6] is -1.5e-05 (inactive). Moreover, in test [7], the slope is 0.00623 (inactive). For the same compound, in test [8], the outcome was inactive.

`COc1ccc(-c2nn3c(C4CCCCC4)nnc3s2)cc1OC`: the cell count in test [1] is 580. Moreover, the inhibition in test [1] is -19.9% (inactive); in [2] it was -19.9% (inactive); in test [4] it was -18.6% (inactive); in [9] it was 25.1% (inactive). Besides, in test [2], the nuclei count is 159%. Moreover, the z-score in test [3] (setting [10]) is -0.887; in test [3] (setting [11]), 0.0164; in test [3] (setting [12]), 0.338. Further, the fluorescence slope in test [5] is -0.442 (inactive). Besides, in test [6], the NADPH fluorescence slope was -0.000143 (inactive). In addition, the slope in test [7] is 0.00441 (inactive). In addition, the call in [8] was inactive.

Turning to `Cc1cc(=O)oc(C)c1C(=O)N1CCN(C)CC1`, the cell count in test [1] amounted to 367. The inhibition was -10.4% (inactive) in test [1], -117% (inactive) in test [2], -8.59% (inactive) in [4] and 5.44% (inactive) in test [9]. Besides, the nuclei count in test [2] worked out at 167%. The z-score in test [3] (setting [10]) was -1.15; in test [3] (setting [11]), 0.212; in test [3] (setting [12]), 0.815. In addition, the fluorescence slope in test [5] is -0.463 (inactive). Besides, the NADPH fluorescence slope in test [6] was -0.000105 (inactive). Also, the slope in test [7] was 0.00444 (inactive). The result in [8] was inactive.

Consider `O/N=C1\CCc2cc(Cl)ccc21`, for which, in [1], the cell count came to 384. Moreover, the inhibition in test [1] is -4% (inactive); in [2], -24.4% (inactive); in test [4] it was -0.159% (inactive); in [9] it was -12.6% (inactive). The nuclei count in [2] turned out to be 101%. Besides, the z-score was -3.01 in test [3] (setting [10]), 0.785 in test [3] (setting [11]) and -0.837 in [3] (setting [12]). The fluorescence slope in test [5] was -0.48 (inactive). The NADPH fluorescence slope in test [6] was -0.000244 (inactive). Besides, the slope in test [7] was 0.0047 (inactive). Besides, the result in [8] was inactive.

As for `O=c1[nH]cnc2cc(-c3ccccc3)sc12`, the cell count in test [1] was determined as 526. Besides, the inhibition was -9.9% (inactive) in test [1], -20.4% (inactive) in test [2], 21% (inactive) in test [4] and -1.84% (inactive) in [9]. In test [2], this compound gave a nuclei count of 168%. Further, the z-score in [3] (setting [10]) was 0.45; in test [3] (setting [11]), -1.43; in [3] (setting [12]) it was 0.87. In test [5], the fluorescence slope was -0.351 (inactive). Also, in test [6], the NADPH fluorescence slope is -9.5e-06 (inactive). Moreover, the slope in test [7] was 0.00529 (inactive). Besides, in [8], the compound was called inactive.

For `CCOC(=O)CSc1nc(NC#N)nc(N(CC)CC)n1`, in test [1], the cell count worked out at 650. Besides, the inhibition in test [1] is -7.6% (inactive); in [2], -42.9% (inactive); in test [4] it was 13.2% (inactive); in [9], -12.7% (inactive). This compound gave a nuclei count in [2] of 165%. Moreover, the values for the z-score in test [3] (setting [10]), in test [3] (setting [11]) and in test [3] (setting [12]) were -0.121, -0.374 and -1.34, respectively. Besides, the fluorescence slope in test [5] was -0.51 (inactive). Also, the NADPH fluorescence slope in test [6] is -9.5e-05 (inactive). For the same compound, in [7], the slope is 0.0053 (inactive). For the same compound, the call in test [8] was inactive.

With `CC1CN(C2CCN(C(=O)COc3ccccc3)CC2)CC(C)O1` (centres undefined), the cell count in test [1] is 357. In addition, the inhibition was -12.6% (inactive) in test [1], -160% (inactive) in test [2], 1.75% (inactive) in [4] and -3.28% (inactive) in [9]. For the same compound, the nuclei count in test [2] amounted to 111%. Besides, the z-score was -0.694 in test [3] (setting [10]), 1.72 in test [3] (setting [11]) and -2.62 in test [3] (setting [12]). In addition, the fluorescence slope in [5] was -0.455 (inactive). For the same compound, the NADPH fluorescence slope in [6] was -1.3e-05 (inactive). The slope in test [7] was 0.00556 (inactive). In addition, the compound was called inactive in test [8].

These data come from PubChem BioAssay.
